Structures are written as SMILES. Where two headings read alike, the source gives them in different places.

Consider 15 compounds from paper PMC4789169 (Bioorganic & medicinal chemistry, 2016).

The subject of data set [1] is CNS SF-539. The following applies: read-out: Cytotoxicity (GI50, μM) CNS SF-539; NCI-60; cited from earlier work.
Data set [2] concerns Melanoma UACC-62. Particulars: read-out: Cytotoxicity (GI50, μM) Melanoma UACC-62; NCI-60; cited from earlier work.
Data set [3] addresses T1, recombinant Top1 (Homo sapiens, UniProt P11387).
T1 sequence (P11387 1-765): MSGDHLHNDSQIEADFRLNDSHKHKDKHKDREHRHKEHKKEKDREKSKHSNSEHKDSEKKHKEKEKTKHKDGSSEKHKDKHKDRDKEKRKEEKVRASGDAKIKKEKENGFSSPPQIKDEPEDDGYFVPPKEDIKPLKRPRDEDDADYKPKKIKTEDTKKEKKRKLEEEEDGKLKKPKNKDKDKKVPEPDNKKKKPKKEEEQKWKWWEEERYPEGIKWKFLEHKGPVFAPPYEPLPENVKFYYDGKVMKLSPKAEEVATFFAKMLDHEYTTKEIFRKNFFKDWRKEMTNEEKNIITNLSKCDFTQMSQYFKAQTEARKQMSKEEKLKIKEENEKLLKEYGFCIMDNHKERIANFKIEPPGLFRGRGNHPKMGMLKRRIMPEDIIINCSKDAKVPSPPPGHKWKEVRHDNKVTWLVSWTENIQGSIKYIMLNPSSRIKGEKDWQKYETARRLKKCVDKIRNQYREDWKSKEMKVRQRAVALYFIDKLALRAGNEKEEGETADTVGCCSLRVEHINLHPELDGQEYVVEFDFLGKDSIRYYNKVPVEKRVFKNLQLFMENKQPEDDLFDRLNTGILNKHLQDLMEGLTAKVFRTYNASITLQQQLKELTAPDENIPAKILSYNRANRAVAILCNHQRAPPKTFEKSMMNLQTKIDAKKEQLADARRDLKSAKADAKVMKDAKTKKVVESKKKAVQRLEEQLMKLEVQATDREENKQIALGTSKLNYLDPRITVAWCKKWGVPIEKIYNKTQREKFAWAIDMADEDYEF
Also noted: key to the marks not given beside the values. The following applies: score relative to 1 μM camptothecin (1); cited from earlier work.

The subject of data set [4] is Renal SN12C. Particulars: read-out: Cytotoxicity (GI50, μM) Renal SN12C; NCI-60; cited from earlier work.
In data set [5] the test system is Lung HOP-62. The following applies: read-out: Cytotoxicity (GI50, μM) Lung HOP-62; NCI-60; cited from earlier work.
For data set [6], the system named is Colon HCT-116. The following applies: read-out: Cytotoxicity (GI50, μM) Colon HCT-116; NCI-60; cited from earlier work.
Data set [7] has as its system Ovarian OVCAR-3. The following applies: read-out: Cytotoxicity (GI50, μM) Ovarian OVCAR-3; NCI-60; cited from earlier work.
Data set [8] concerns Prostate DU-145. Particulars: read-out: Cytotoxicity (GI50, μM) Prostate DU-145; NCI-60; cited from earlier work.
For data set [9] the following is noted: cited from earlier work.
Data set [10] deals with T1, recombinant Top1. The experiment in a line: Top1-mediated DNA cleavage assay. Particulars: for Top1 Cleavage: score relative to 1 μM camptothecin (1), tested at 0.1, 1, 10, 100 μM. It counts as biochemical.
Data set [11] concerns all 60 cell lines (NCI-60 human tumor cell line screen). The experiment in a line: NCI-60 GI50 mean graph midpoint. It counts as cell-based. Particulars: read-out: Cytotoxicity (GI50, μM) MGM. The gist of the method:
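Compounds were first screened at a single 10 μM dose across NCI-60 lines. Those with low enough averaged growth percent advanced to a five-concentration assay (10⁻⁸–10⁻⁴ M). […] Values beyond the range were recorded as the minimum or maximum tested concentration. MGM is the average GI50 over all 60 lines.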

One may read the GI50 as the concentration at which growth is held to half of that of the control. `COc1cc2c3c(n(CCCN4CCOCC4)c(=O)c2cc1OC)-c1cc2c(cc1C3=O)OCO2` [Compound 4, indotecan]: the GI50 is 0.04 µM in data set [1]; 0.03 µM in data set [2]; 0.813 µM in data set [4]; 1.78 µM in [5]; 1.15 µM in data set [6]; 74.1 µM in data set [7]. Besides, the GI50 in data set [8] was 0.155 µM. Besides, the “Top1 Cleavage” value in data set [3] is “++++”.
Consider `COc1cc2c3c(n(CCCn4ccnc4)c(=O)c2cc1OC)-c1cc2c(cc1C3=O)OCO2` [Compound 5, indimitecan], for which the GI50 in data set [1] is 0.037 µM; in [2], below 0.01 µM; in data set [4] it was below 0.01 µM; in [5] it was below 0.01 µM; in data set [6], below 0.01 µM; in data set [7] it was 0.085 µM. In addition, the GI50 in data set [8] was below 0.01 µM. For the same compound, in data set [3], the “Top1 Cleavage” value is given as “++++”. Besides, in [9], the “Metabolism in the presence of human liver microsomes” value is recorded as “oxidative demethylation of the 2-methoxy group”.
Regarding `COc1cc2c3c(n(CCCNCCO)c(=O)c2cc1OC)-c1cc2c(cc1C3=O)OCO2` [Compound 6, MJ-III-65], the GI50 in data set [2] is 0.03 µM; in data set [8], 0.02 µM. Besides, the “Top1 Cleavage” value in [3] is reported as “++++”.
With `O=C1c2cc3c(cc2-c2c1c1ccc(F)cc1c(=O)n2C[C@H](O)CO)OCO3` [Compound 21, (S)-3-Fluoro-6-(2,3-dihydroxypropyl)-8,9-methylenedioxy-5H-indeno[1,2-c]isoquinoline-5,11(6H)-dione], in [10], the “Top1 Cleavage” value is on record as “++++”.
Take `O=C1c2cc3c(cc2-c2c1c1ccc(Cl)cc1c(=O)n2C[C@H](O)CO)OCO3` [Compound 22, (S)-3-Chloro-6-(2,3-dihydroxypropyl)-8,9-methylenedioxy-5H-indeno[1,2-c]isoquinoline-5,11(6H)-dione]: the “Top1 Cleavage” value in [10] was “++ (++, between 50 and 75% activity)”.
As for `O=C1c2cc3c(cc2-c2c1c1ccc(F)cc1c(=O)n2C[C@H](O)[C@@H](O)[C@H](O)CO)OCO3` [Compound 23, (2′S,3′R,4′R)-3-Fluoro-5,6-dihydro-6-(2′,3′,4′,5′-tetrahydroxypentyl)-8,9-methylenedioxy-5,11-dioxo-11H-indeno[1,2-c]isoquinoline], the “Top1 Cleavage” value in data set [10] is “++ (++, between 50 and 75% activity)”.
Consider `O=C1c2cc3c(cc2-c2c1c1ccc(Cl)cc1c(=O)n2C[C@H](O)[C@H](O)[C@H](O)CO)OCO3` [Compound 24, (2′S,3′S,4′R)-3-Chloro-5,6-dihydro-6-(2′,3′,4′,5′-tetrahydroxypentyl)-8,9-methylenedioxy-5,11-dioxo-11H-indeno[1,2-c]isoquinoline], for which, in [10], the “Top1 Cleavage” value was “+ (+, between 20 and 50% activity)”.
In the case of `O=C1c2cc3c(cc2-c2c1c1ccc(F)cc1c(=O)n2CCCn1ccnc1)OCO3` [Compound 25, 3-Fluoro-6-(3-(1H-imidazol-1-yl)propyl)-8,9-methylenedioxy-5,11-dioxo-11H-indeno[1,2-c]isoquinoline], in data set [10] (high drug concentration (100 μM), band density at several cleavage sites decreases), the Top1 suppression activity entry was “suppress Top1-mediated DNA cleavage”. Also, the “Top1 Cleavage” value in [10] is “+++ (+++, between 75 and 95% activity)”. Besides, the GI50 in data set [11] is at most 0.011 µM.
As for `O=C1c2cc3c(cc2-c2c1c1ccc(Cl)cc1c(=O)n2CCCn1ccnc1)OCO3` [Compound 26, 3-Chloro-6-(3-(1H-imidazol-1-yl)propyl)-8,9-methylenedioxy-5,11-dioxo-11H-indeno[1,2-c]isoquinoline], the “Top1 Cleavage” value in [10] was “++ (++, between 50 and 75% activity)”.
As to `O=C(O)C(F)(F)F.O=C1c2cc3c(cc2-c2c1c1ccc(F)cc1c(=O)n2CCCN1CCOCC1)OCO3` [Compound 27, 3-Fluoro-5,6-dihydro-6-(3-morpholinopropyl)-8,9-methylenedioxy-5,11-dioxo-11H-indeno[1,2-c]isoquinoline Trifluoroacetate], the “Top1 Cleavage” value in data set [10] was “+ (+, between 20 and 50% activity)”.
As to `O=C(O)C(F)(F)F.O=C1c2cc3c(cc2-c2c1c1ccc(Cl)cc1c(=O)n2CCCN1CCOCC1)OCO3` [Compound 28, 3-Chloro-5,6-dihydro-6-(3-morpholinopropyl)-8,9-methylenedioxy-5,11-dioxo-11H-indeno[1,2-c]isoquinoline Trifluoroacetate], the “Top1 Cleavage” value in data set [10] is “+ (+, between 20 and 50% activity)”.
`O=C1c2cc3c(cc2-c2c1c1cc(F)c(F)cc1c(=O)n2C[C@H](O)CO)OCO3` [Compound 37, (S)-2,3-Difluoro-6-(2,3-dihydroxypropyl)-8,9-methylenedioxy-5,11-dioxo-11H-indeno[1,2-c]isoquinoline]: the “Top1 Cleavage” value in data set [10] was “++ (++, between 50 and 75% activity)”.
Take `O=C1c2cc3c(cc2-c2c1c1cc(F)c(F)cc1c(=O)n2CCCn1ccnc1)OCO3` [Compound 38, 2,3-Difluoro-6-(3-(1H-imidazol-1-yl)propyl)-8,9-methylenedioxy-5,11-dioxo-11H-indeno[1,2-c]isoquinoline]: the “Top1 Cleavage” value in data set [10] was “+ (+, between 20 and 50% activity)”. Also, the GI50 in data set [11] was 0.03 µM.
Take `O=C1c2cc3c(cc2-c2c1c1cc(Cl)c(Cl)cc1c(=O)n2C[C@H](O)CO)OCO3` [Compound 45, (S)-2,3-Dichloro-6-(2,3-dihydroxypropyl)-8,9-methylenedioxy-5,11-dioxo-11H-indeno[1,2-c]isoquinoline]: in data set [10], the “Top1 Cleavage” value is “++ (++, between 50 and 75% activity)”.
For `O=C1c2cc3c(cc2-c2c1c1cc(Cl)c(Cl)cc1c(=O)n2CCCn1ccnc1)OCO3` [Compound 46, 2,3-Dichloro-6-(3-(1H-imidazol-1-yl)propyl)-8,9-methylenedioxy-5,11-dioxo-11H-indeno[1,2-c]isoquinoline], the “Top1 Cleavage” value in data set [10] is “+ (+, between 20 and 50% activity)”.
